Experimental data as given in PubChem BioAssay.
Inconclusive results are not listed.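 Rule for the calls, unless noted: active = viability at or below 27.92% in each of two runs, the all-compound median minus 4 SD; inconclusive = no clear call, values can overlap the other calls; inactive = the rest.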

Legend:
[1] = OD615 S. cerevisiae growth inhibition, permissive medium, pilot counter-assay, permissive growth control for S. cerevisiae lifespan shortening project (AID 705;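 active = growth inhibition above 25% in both replicates, a cutoff set 3 SD above the mean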); settings: OD615, 24 h, at 10 µM, active compounds read high
Summary of the method: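 Material: engineered DeaD yeast; Compound: one dose 10 µM, DMSO 0.25% final; Detection: absorbance (optical density) at 615 nm; Buffer or medium: permissive raffinose/galactose medium; Timing: 24 h exposure, 30 °C.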

[2] = Restrictive medium S. cerevisiae growth inhibition, OD615, pilot screen of yeast lifespan reduction project, restrictive growth control (AID 706;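 active = growth inhibition above a set limit, 3 SD over mean compound inhibition, in both replicates, cut at about 43% in these data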;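 note: modified DeaD lifespan yeast strain shifted to restrictive glucose medium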); settings: OD615, 48 h, at 10 µM, active compounds read high
Summary of the method: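 Buffer or medium: restrictive glucose medium (CSMM-D); test system: modified S. cerevisiae; doses: single dose of 10 µM compound final, 0.25% DMSO; schedule: 48 h compound exposure at 30 °C; detection: absorbance (optical density) measured at 615 nm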

[3] = viability gain of MRP-1-high H69AR cells under doxorubicin, pilot screen, MRP-1 activator project, CellTiter-Glo, duplicate (AID 807;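 active = viability increase at or above a cutoff of the median across tested compounds plus 3 SD, cut at about 8.5% in these data, passing the limit was not always enough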;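 note: compound pretreatment 18-22 h then 72 h combined with doxorubicin; 0% = doxorubicin alone and 100% = vehicle without doxorubicin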); settings: H69AR viability with doxorubicin, CellTiter-Glo luminescence; at 10 µM; active compounds read high
[4] = growth suppression of beta-catenin knockout HCT116, pilot screen, human colon tumor cells (AID 823;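 active = cell viability at or below a set limit in both duplicate runs, the limit being the all-compound median minus 4 SD, cut at about 23% in these data, passing the limit was not always enough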;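 note: 0% = wells killed by 20 µM Hyamine and 100% = untreated DMSO cell wells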); settings: CellTiter-Glo, 60 h, at 10 µM, active compounds read low
[5] = growth suppression of PTEN-deleted HCT116, pilot screen, cell-based, HCT116 clonal line, CellTiter-Glo (AID 824); settings: 60 h, at 10 µM, active compounds read low;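 note: 0% = 20 µM Hyamine control and 100% = vehicle cell control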
[6] = inhibitors of the yeast RAM network, pilot screen, dse1pr::URA3 reporter, 5-FOA selection (AID 869;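 active = inhibition over a set limit, the all-compound mean plus 3 SD, in both replicate runs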;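 note: 0% = DMSO wells with no growth and 100% = 10 µM 1-NA-PP1 with full growth; RAM network block rescues cells from 5-FOA so hits raise OD615 growth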); settings: S. cerevisiae dse1pr::URA3 5-FOA growth, OD615, 2 d; at 10 µM; active compounds read high; strain carries analog-sensitive mutant Cbk1 kinase
[7] = RAM signaling pathway blockade in yeast – S. cerevisiae, Pdr1DBD-CYC8 efflux-inhibited sensitized strain, primary screen (AID 1298;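 active = RAM network inhibition above 8.4% in each of two replicates, 3 SD over the compound average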;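 note: 0% = DMSO untreated cells without growth and 100% = 10 µM 1-NA-PP1 full growth; higher means more yeast growth rescued from 5-FOA killing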); settings: S. cerevisiae cbk1-as DSE1-URA3 strain, 5-FOA growth OD615, 2 d; at 50 µM; active compounds read high

O=C(O)Cn1ncc2c1-c1ccoc1CC2
inactive: growth inhibition [1] -0.31% | growth inhibition [2] 2.4% | viability increase [3] -0.14% | viability [4] 106% | viability [5] 96.6% | inhibition [6] 2.17% | RAM network inhibition [7] 0.47%

COc1ccc2nc(NC(=O)C3CCCN3S(=O)(=O)c3ccc(C)cc3)sc2c1 (configuration not stated)
inactive: growth inhibition [1] -6.88% | growth inhibition [2] -4% | viability increase [3] -1.48% | viability [4] 69.3% | viability [5] 72% | inhibition [6] 1.23% | RAM network inhibition [7] 6.79%

CC(C)(C)n1nc2c(c1NC(=O)Cc1ccc(F)cc1)CSC2
inactive: growth inhibition [1] 1.52% | growth inhibition [2] -7.53% | viability increase [3] -0.87% | viability [4] 94% | viability [5] 88.2% | inhibition [6] 2.36% | RAM network inhibition [7] 5.41%

COc1ccc(Cc2nnc(Nc3ccc(C)cc3C)[nH]c2=O)cc1
inactive: growth inhibition [1] -10.4% | growth inhibition [2] -12.6% | viability increase [3] -1.16% | viability [4] 91.2% | viability [5] 94.2% | inhibition [6] 1.08% | RAM network inhibition [7] 7.16%

Cc1ccc(C(=O)N2CCN(C(=O)CN3CCOCC3)C2)cc1
inactive: growth inhibition [1] -4.56% | growth inhibition [2] -13.1% | viability increase [3] -1.25% | viability [4] 95% | viability [5] 97.3% | inhibition [6] -0.175% | RAM network inhibition [7] 0.11%

Cc1ccc(-c2csc(N3CCC(C(N)=O)(N4CCCCC4)CC3)n2)cc1
inactive: growth inhibition [1] 6.21% | growth inhibition [2] -8.75% | viability increase [3] -1.76% | viability [4] 75.5% | viability [5] 75% | inhibition [6] -0.445% | RAM network inhibition [7] 2.58%

COc1ccc(OC)c2c1sc(=NC(=O)C(C)(C)C)n2C
inactive: growth inhibition [1] -7.64% | growth inhibition [2] 6.31% | viability increase [3] -6.23% | viability [4] 84.1% | viability [5] 79.6% | inhibition [6] 3.72% | RAM network inhibition [7] 6.93%

O=C(CCc1nc2ccccc2[nH]1)NCc1ccc2c(c1)OCO2
inactive: growth inhibition [1] -8.32% | growth inhibition [2] -4.06% | viability increase [3] -2.13% | viability [4] 97.8% | viability [5] 91.7% | inhibition [6] 2.1% | RAM network inhibition [7] 1.84%

CCOC(=O)N1CCC(N2C(=O)c3cc(C(=O)NC4CCCCC4)ccc3C2O)CC1 (configuration not stated)
inactive: growth inhibition [1] -2.13% | growth inhibition [2] -0.895% | viability increase [3] -3.03% | viability [4] 94.5% | viability [5] 88.1% | inhibition [6] 0.045% | RAM network inhibition [7] 3.81%

Cc1ccccc1NC(=O)CN(C)S(=O)(=O)c1cccc2cccnc12
inactive: growth inhibition [1] -2.9% | growth inhibition [2] -1.7% | viability increase [3] -0.34% | viability [4] 105% | viability [5] 95.7% | inhibition [6] 1.74% | RAM network inhibition [7] 2.49%

Cc1nc(N2CCN(C)CC2)c2sc(=S)n(-c3ccccc3)c2n1
inactive: growth inhibition [1] -1.92% | growth inhibition [2] -1.67% | viability increase [3] -4.61% | viability [4] 93.4% | viability [5] 86.1% | inhibition [6] 1.31% | RAM network inhibition [7] 3.03%

COc1ccc2c(Cl)c(-c3nnc(SCC(N)=O)n3C)sc2c1
inactive: growth inhibition [1] -2.31% | growth inhibition [2] 11.7% | viability increase [3] -2.99% | viability [4] 106% | viability [5] 94% | inhibition [6] 1.43% | RAM network inhibition [7] 0.69%

Cc1csc(=NC(=O)c2ccccc2)n1Cc1ccco1
inactive: growth inhibition [1] -16.8% | growth inhibition [2] -36% | viability increase [3] -2.24% | viability [4] 87.9% | viability [5] 89.9% | inhibition [6] 1.38% | RAM network inhibition [7] 3.14%

CCC(C)NC(=O)C1CCN(S(=O)(=O)c2cccc3cccnc23)CC1 (configuration not stated)
inactive: growth inhibition [1] -3.39% | growth inhibition [2] 1.06% | viability increase [3] 0.26% | viability [4] 108% | viability [5] 101% | inhibition [6] 2.05% | RAM network inhibition [7] 4.76%

CC(=O)Nc1nc(CC(=O)c2ccccc2)cs1
inactive: growth inhibition [1] -2.4% | growth inhibition [2] -4.14% | viability increase [3] -0.56% | viability [4] 102% | viability [5] 98.9% | inhibition [6] 1.15% | RAM network inhibition [7] 0.47%

COc1ccc(-n2c(Cc3cccn3C)nnc2SCC(=O)N2CCOCC2)cc1
inactive: growth inhibition [1] 3.14% | growth inhibition [2] 10.2% | viability increase [3] -1.11% | viability [4] 103% | viability [5] 96% | inhibition [6] 1.11% | RAM network inhibition [7] 0.98%

CC(=O)N(c1ccccc1)C1SC(=O)N(c2ccccc2)C1=O (configuration not stated)
inactive: growth inhibition [1] -15.9% | growth inhibition [2] -9.37% | viability increase [3] -0.06% | viability [4] 97.9% | viability [5] 99.7% | inhibition [6] 3.73% | RAM network inhibition [7] 6.65%

CCOc1ccccc1N1C(=O)CC(N(O)c2ccccc2)C1=O (configuration not stated)
inactive: growth inhibition [1] -13.4% | growth inhibition [2] -4.14% | viability increase [3] -5.35% | viability [4] 106% | viability [5] 96.3% | inhibition [6] 0.17% | RAM network inhibition [7] 12.8%

O=C(CN1CCN(CC(=O)Nc2ccccn2)CC1)Nc1ccccn1
inactive: growth inhibition [1] -2.54% | growth inhibition [2] -0.335% | viability increase [3] -0.95% | viability [4] 98.6% | viability [5] 97.6% | inhibition [6] 0.705% | RAM network inhibition [7] 6.03%

CCOC(=O)CNC(=O)C(NC(=O)C1CCC(C)CC1)C(C)CC (configuration not stated)
inactive: growth inhibition [1] 0.975% | growth inhibition [2] -17.8% | viability increase [3] -1.73% | viability [4] 98.8% | viability [5] 98% | inhibition [6] 0.95% | RAM network inhibition [7] 0.93%

CCOC(=O)c1sc(NC(=O)c2ccc3ncsc3c2)nc1C
inactive: growth inhibition [1] -5.17% | growth inhibition [2] 0.14% | viability increase [3] -2.47% | viability [4] 84.2% | viability [5] 82.8% | inhibition [6] 2.75% | RAM network inhibition [7] 5.36%

CCCCN(C)CCNC(=O)Cn1c(=O)sc2ccccc21
inactive: growth inhibition [1] -0.71% | growth inhibition [2] 4.21% | viability increase [3] -2.43% | viability [4] 99% | viability [5] 96.6% | inhibition [6] 1.31% | RAM network inhibition [7] 5.27%

O=C(CC(c1ccccc1)c1ccccc1)NCCO
inactive: growth inhibition [1] -6.53% | growth inhibition [2] -4.9% | viability increase [3] 0.49% | viability [4] 100% | viability [5] 96.1% | inhibition [6] 2.24% | RAM network inhibition [7] 5.36%

O=C(NCc1ccc(Cl)c(Cl)c1)c1cccnc1
inactive: growth inhibition [1] -7.96% | growth inhibition [2] 4.69% | viability increase [3] -1.74% | viability [4] 99% | viability [5] 90.9% | inhibition [6] 0.58% | RAM network inhibition [7] 3.32%

CCOc1ccc(N(CC(=O)Nc2nccs2)S(=O)(=O)c2c(C)noc2C)cc1
inactive: growth inhibition [1] -3.78% | growth inhibition [2] 5.32% | viability increase [3] -1.1% | viability [4] 97.5% | viability [5] 89.1% | inhibition [6] 1.25% | RAM network inhibition [7] 8.94%

CCc1cc2c(=O)c(-c3nc4ccccc4[nH]3)coc2c(CN2CCCC(C)C2)c1O (configuration not stated)
inactive: growth inhibition [1] -3.79% | growth inhibition [2] 12.3% | viability increase [3] -0.47% | viability [4] 103% | viability [5] 92.8% | inhibition [6] -0.17% | RAM network inhibition [7] 0.56%

COc1ccc(N2CCN(C3CC(=O)N(C)C3=O)CC2)cc1 (configuration not stated)
inactive: growth inhibition [1] -3.33% | growth inhibition [2] 2.79% | viability increase [3] -0.79% | viability [4] 103% | viability [5] 100% | inhibition [6] 1.95% | RAM network inhibition [7] 4.13%

CCOc1ccc(-n2c(Cc3cc(=O)[nH]c(=O)[nH]3)nnc2SCC(=O)OC)cc1
inactive: growth inhibition [1] -2.32% | growth inhibition [2] 3.42% | viability increase [3] 1.38% | viability [4] 104% | viability [5] 97.3% | inhibition [6] 2.62% | RAM network inhibition [7] 0.78%

Cn1cccc1Cc1nnc(SCC(=O)NCc2ccccc2Cl)n1-c1ccc(F)cc1
inactive: growth inhibition [1] -7.31% | growth inhibition [2] 9.87% | viability increase [3] -5% | viability [4] 87% | viability [5] 86.5% | inhibition [6] 1.92% | RAM network inhibition [7] 8.74%

CC1(C)CC(=O)C(C=NCc2cccnc2)=C(O)C1
inactive: growth inhibition [1] -10.7% | growth inhibition [2] -17.6% | viability increase [3] 0.64% | viability [4] 92.8% | viability [5] 98.8% | inhibition [6] 0.7% | RAM network inhibition [7] 4.76%

CC(=O)c1ccc(NC(=O)C2CCC(C)(C(=O)O)C2(C)C)cc1 (configuration not stated)
inactive: growth inhibition [1] -7.29% | growth inhibition [2] -11.9% | viability increase [3] -0.27% | viability [4] 97.9% | viability [5] 106% | inhibition [6] 2.73% | RAM network inhibition [7] 3.04%

COc1ccc(-c2nnc(SCC(=O)NC(C)C)n2CC2CCCO2)cc1OC (configuration not stated)
inactive: growth inhibition [1] 1.07% | growth inhibition [2] -3.87% | viability increase [3] 0.35% | viability [4] 103% | viability [5] 98.3% | inhibition [6] 1.69% | RAM network inhibition [7] -0.58%

O=C(Cc1n[nH]c(=O)c2ccccc12)NCc1ccccn1
inactive: growth inhibition [1] -3.9% | growth inhibition [2] -19.5% | viability increase [3] -0.08% | viability [4] 103% | viability [5] 99% | inhibition [6] 1.48% | RAM network inhibition [7] 2.08%

COC(=O)c1ccccc1NC(=O)CS(=O)(=O)Cc1nc(-c2ccc(C)cc2)oc1C
inactive: growth inhibition [1] -9.1% | growth inhibition [2] -21.8% | viability increase [3] -2.52% | viability [4] 93.5% | viability [5] 87.8% | inhibition [6] 4.7% | RAM network inhibition [7] 4.03%

COc1cccc(C(=O)Nc2nnc(-c3ccc(F)cc3)o2)c1
inactive: growth inhibition [1] -12.2% | growth inhibition [2] -0.875% | viability increase [3] -3.38% | viability [4] 29% | viability [5] 32% | inhibition [6] 0.4% | RAM network inhibition [7] 0.21%

Cc1ccc(-n2c(C)cc(C(=O)OCC(=O)N(C)C3CCS(=O)(=O)C3)c2C)cc1 (configuration not stated)
inactive: growth inhibition [1] -15.9% | growth inhibition [2] -17.3% | viability increase [3] -1.95% | viability [4] 91.7% | viability [5] 91.1% | inhibition [6] 0.955% | RAM network inhibition [7] 8.11%
